# Compound activity deposited in PubChem BioAssay by several laboratories.
# bCat KO growth – beta-catenin-lacking colon tumor cell growth suppression | HCT116 beta-catenin knockout viability, CellTiter-Glo, 60 h; hits give low values | viability, % at 10 µM | 140,000 tested, 1.5% active | AID 818;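 active = viability at or under a set limit, the compound median less 4 SD, cut at about 6% in these data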;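 note: 0% = Hyamine 1622 control at 20 µM and 100% = untreated cell control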
# HUVEC prolif 384 – inhibitors of human endothelial cell proliferation. 86,000 tested, 1.1% active. viability, % at 10 µM (by protocol). HUVEC proliferation, CellTiter-Glo luminescence, 72 h; hits give low values;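 active = viability at or below 30%; inactive = viability above 30%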;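 note: 100% = median luminescence of DMSO-only cell control wells on each plate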
# HCT116 PTEN-null – growth suppressors of cells with PTEN tumor suppressor deletion. HCT116 PTEN-null viability, CellTiter-Glo, 60 h; hits give low values. viability, % at 10 µM. 140,000 tested, 1.2% active. AID 827;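 active = viability at or below a set limit, 4 SD under the median of all tested compounds, cut at about 3.7% in these data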;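 note: PTEN knockout HCT116 line with beta catenin targeted HCT116 as companion control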
# H69AR growth 86K – blocks growth of human H69AR lung tumor cells. H69AR lung tumor viability, ATP luminescence, 72 h; hits give low values. viability, % at 10 µM. 85,000 tested, 6% active. AID 598;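 active = viability at or below 40%; inactive = viability above 40%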;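 note: multidrug resistant small cell line overexpressing MRP-1 efflux transporter; 100% = mean luminescence of untreated control wells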
# Fibroblast inh – blocks proliferation of human lung fibroblasts; LL 47 human lung fibroblast viability, ATP luminescence; hits give low values; viability, % at 10 µM; AID 719; 85,000 tested, 1.1% active;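 active = viability at or below 50% in the single dose screen; inactive = viability above 50%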;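 note: compound exposure lasted 72 h before the ATP readout; 100% = median luminescence of untreated cell-only wells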
#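 Material: Human LL 47 lung fibroblast cells | Input: 1,150 cells/well | Buffer or medium: IMEM plus 15% FBS | Compound dosing: 0.1% DMSO in all compound wells | Times: Overnight cell rest, 72 h compound treatment at 37 °C | Signal: CellTiter-Glo luminescence measuring cellular ATP | Measure: % viability versus median cells-only luminescence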
# Pyk2 oligo antag – antagonists of human Pyk2 oligomerization | Q293 cells, Pyk2 FERM NanoBiT luminescence; hits give low values | z-score (the deposit names both 25 µM and 10 µM) | 99,000 tested, 0.83% active | AID 1347419;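 active = Z-score of -3 or lower, scaled per plate to the spread of control and sample wells; inactive = z-score above -3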;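 note: negative z-score means lost luminescence so less FERM oligomerization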
# Target sequence (Q14289 whole entry, looked up): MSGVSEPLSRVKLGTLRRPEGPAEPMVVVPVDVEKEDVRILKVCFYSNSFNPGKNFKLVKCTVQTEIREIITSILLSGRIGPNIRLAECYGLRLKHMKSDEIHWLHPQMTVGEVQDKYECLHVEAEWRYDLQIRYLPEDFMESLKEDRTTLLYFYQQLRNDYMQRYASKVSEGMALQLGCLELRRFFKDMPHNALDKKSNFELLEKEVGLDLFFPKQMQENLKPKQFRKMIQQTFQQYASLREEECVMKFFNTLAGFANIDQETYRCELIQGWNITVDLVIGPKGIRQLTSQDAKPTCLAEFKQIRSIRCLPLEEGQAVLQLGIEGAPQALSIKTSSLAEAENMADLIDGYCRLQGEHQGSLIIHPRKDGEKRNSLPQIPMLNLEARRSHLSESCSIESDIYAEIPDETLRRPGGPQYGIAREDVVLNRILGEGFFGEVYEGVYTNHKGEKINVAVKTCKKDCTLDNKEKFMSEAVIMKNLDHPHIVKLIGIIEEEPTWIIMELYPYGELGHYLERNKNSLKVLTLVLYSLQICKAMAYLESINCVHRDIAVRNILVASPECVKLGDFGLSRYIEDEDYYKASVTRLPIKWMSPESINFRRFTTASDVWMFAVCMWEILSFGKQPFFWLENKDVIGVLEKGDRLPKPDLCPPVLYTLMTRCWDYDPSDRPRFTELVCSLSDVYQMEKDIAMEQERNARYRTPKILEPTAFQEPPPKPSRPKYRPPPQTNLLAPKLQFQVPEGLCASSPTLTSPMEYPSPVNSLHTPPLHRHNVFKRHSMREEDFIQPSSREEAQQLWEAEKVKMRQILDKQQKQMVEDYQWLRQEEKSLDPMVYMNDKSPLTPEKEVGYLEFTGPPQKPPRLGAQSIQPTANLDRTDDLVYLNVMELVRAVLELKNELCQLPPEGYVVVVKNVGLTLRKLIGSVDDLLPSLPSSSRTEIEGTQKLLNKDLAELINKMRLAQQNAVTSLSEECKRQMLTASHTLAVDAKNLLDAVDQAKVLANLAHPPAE
# Numbers without * were called inactive; . = not tested or not shown. Only a selection was taken, and hits are over-represented in it overall.
SMILES,bCat KO growth,HUVEC prolif 384,HCT116 PTEN-null,H69AR growth 86K,Fibroblast inh,Pyk2 oligo antag
Cc1cc(C)c2nc(SCCc3ccccc3)nc(C)c2c1,109.7,101.7,101.9,101.1,101.8,-0.89
Cn1c(=O)c(C(=O)Nc2cnccn2)c(O)c2ccccc21,.,97.8,.,0.6*,104.0,.
CCSc1nc2[nH]ncc2c(=O)[nH]1,89.5,.,97.5,.,.,.
Cc1cc(N/N=C/c2ccccc2Cl)nc(NCc2ccccc2)n1,42.1,.,26.3,.,.,.
COc1ccc(OC)c2sc(NC(=O)CCS(=O)(=O)c3ccccc3)nc12,.,65.5,.,2.4*,35.8*,.
C=CCn1c(SCC(=O)N2CCc3ccccc3C2)nnc1-c1ccncc1,95.4,.,98.7,.,.,.
O=C(O)C1C2C=CC(O2)C1C(=O)NCCCn1ccnc1 (stereo not drawn),95.2,96.2,94.4,95.5,103.9,.
CC(C)(C)NC(=O)CSc1nc2ccc(NC(=O)CSc3nnc(N)s3)cc2s1,71.0,.,74.2,.,.,.
COC(=O)c1c(NC(NC(=O)C(C)C)C(Cl)(Cl)Cl)sc2c1CCC2 (stereo not drawn),65.9,.,66.1,.,.,.
COc1ccc(CC(=O)NCc2nnc(SCc3ccc(C)cc3)n2C)cc1,92.7,.,89.9,.,.,.
O=C(Nc1ccccc1NC(=O)NC1CCCCC1)NC1CCCCC1,25.6,3.6*,4.5,0.6*,51.4,-0.66
O=C(CN1CCN(S(=O)(=O)c2ccc(F)cc2)CC1)Nc1ccc2c(c1)OCO2,106.5,91.0,98.3,115.6,48.4*,0.33
Cc1nc(CSc2nnc3scc(-c4ccc(Cl)cc4)n23)cs1,96.8,94.9,103.5,78.0,86.8,0.16
CC(C)(C)c1ccc(C(O)CCCN2CCC(C(O)(c3ccccc3)c3ccccc3)CC2)cc1 (stereo not drawn),0.7*,2.4*,0.8*,0.8*,2.6*,.
NCCc1ccc(O)c(O)c1,5.8*,.,22.4,.,.,.
CC(C)=C1SC(N2CCN(Cc3ccccc3)CC2)=NC1=O,96.1,90.6,92.3,63.5,87.3,0.42
Cc1ccc(-c2noc(CSc3nnc(Cc4ccccc4)n3-c3ccc(Cl)cc3)n2)cc1,74.4,71.5,63.0,48.7,92.8,-0.19
COc1ccc(C(C[N+](=O)[O-])C2(c3ccc(OC)c(OC)c3)C(=O)c3ccccc3C2=O)cc1 (stereo not drawn),2.5*,.,2.1*,.,.,-1.75
CCOC(=O)C1=C(Cc2ccc(OC)cc2)C(=O)c2ccccc2C1=O,73.8,69.8,79.8,1.8*,94.2,-0.26
Cc1cc(C)c2c(=O)n(CC(=O)N3CCC(N4CCCCC4)CC3)sc2n1,1.8*,104.9,1.9*,103.0,76.0,.
CCC(C)n1c(SCc2ccccc2)nc2ccsc2c1=O (stereo not drawn),80.0,.,74.3,.,.,-0.67
COC(=O)c1ccc2c(c1)C(C)(C)C(/C=C/c1ccc(OC)c(OC)c1OC)=[N+]2C,4.9*,5.3*,0.6*,4.1*,6.5*,-0.21
COc1ccc(Nc2nc(-c3sc(NC(C)=O)nc3C)cs2)cc1,94.8,36.5,94.6,13.4*,73.4,.
COCCn1nnnc1C(c1ccc(OC)cc1OC)N1CCN(c2ccccc2F)CC1 (stereo not drawn),95.0,114.1,82.2,97.6,94.4,-4.4*
COc1ccc(-c2cc(-c3ccc(OC)cc3)c(C#N)c(SC)n2)cc1,64.5,72.8,64.3,63.9,99.9,0
CCOC(=O)c1c(C)[nH]c(C(=O)OCC(=O)Nc2ccc(OC)c(Cl)c2)c1C,89.6,.,94.9,.,.,0.12
Cc1cc(N)n2ncc(-c3ccc(F)cc3)c2n1,80.4,79.2,93.3,69.1,81.3,-1.64
C(=C/c1ccnc2nc(SC/C=C/c3ccccc3)nn12)/c1ccccc1,81.0,.,78.9,.,.,-3.02*
CN1CCN(c2nc(Nc3cccc(C(F)(F)F)c3)nc(N3CCOCC3)n2)CC1,50.2,9.8*,55.2,52.8,.,0.7
CCOC(=O)c1ccccc1NC(=O)CN(c1ccccc1)S(=O)(=O)N(C)C,64.6,81.1,70.1,38.1*,97.8,-1.7
